Measurements reported in ChEMBL document CHEMBL3808357, “Discovery of N-(3-((1-Isonicotinoylpiperidin-4-yl)oxy)-4-methylphenyl)-3-(trifluoromethyl)benzamide (CHMFL-KIT-110) as a Selective, Potent, and Orally Available Type II c-KIT Kinase Inhibitor for Gastrointestinal Stromal Tumors (GISTs)” (J Med Chem, 2016).
Active and inactive are the calls of the source. The rule behind the calls is not given here.

Key:
[1] = target: Mast/stem cell growth factor receptor Kit (Homo sapiens) (UniProt P10721); assay: Inhibition of cKIT in human GIST48B cells assessed as suppression of S6K phosphorylation at T389 up to 10 uM after 2 hrs by Western blot analysis; assay type: cell-based
[2] = Antiproliferative activity against cKIT dependent human GIST882 cells assessed as reduction in cell viability after 72 hrs by celltiter-glo/CCK8 assay; assay type: functional; conditions: GIST882, 72 h
Procedure, shortened: (§1)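 Cells were seeded at 1 to 3 × 10⁴ cells/mL with serial compound concentrations and incubated 72 h at 37 °C, 5% CO₂. Viability was read by CellTiter-Glo luminescence or CCK-8 absorbance (450/655 nm). GI50 values are from triplicate testing. GIST-T1 and CHO were grown in DMEM/10% FBS; GIST-882, GIST-48B and MV4-11 in IMDM/10% FBS; other lines in RPMI 1640/10% FBS.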

GISTT1 [3] = assay: Induction of apoptosis in human GISTT1 cells xenografted in nu/nu mouse at 25 to 100 mg/kg/day administered through oral gavage after 21 days by tunel assay; assay type: functional, organism-based
Procedure, shortened: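 Female nu/nu mice, 6 weeks old, received 5 × 10⁶ GIST-T1 cells in PBS/Matrigel (1:1) subcutaneously in the right flank. At 100−200 mm³, six mice per group were dosed daily by oral gavage at 25, 50 or 100 mg/kg/d in 0.5% methylcellulose/0.4% Tween80, or vehicle. Tumor volume was taken as (W²×L)/2, with body weight and tumor measured daily. Tumors were stained for Ki67 (IHC, 1:50 antibody) and by TUNEL.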

[4] = Antiproliferative activity against cKIT dependent human GISTT1 cells assessed as reduction in cell viability after 72 hrs by celltiter-glo/CCK8 assay; assay type: functional; conditions: GISTT1, 72 h; procedure, shortened: as §1
GISTT1 [5] = assay: Induction of apoptosis in human GISTT1 cells assessed as caspase 3 cleavage up to 3 uM after 48 hrs by Western blot analysis; assay type: functional, cell-based
[6] = test system: Mast/stem cell growth factor receptor Kit (Homo sapiens), P10721 [D816V]; assay: Inhibition of Tel-fused cKIT D816V mutant (unknown origin) transfected in mouse BAF3 cells assessed as decrease in cell proliferation after 72 hrs by celltiter-glo/CCK8 assay; assay type: cell-based
Procedure, shortened: (§2)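 Stable BaF3 lines made by retroviral transduction with mutagenized TEL-KIT MSCV vectors, puromycin selection 48 h, then gradual IL-3 withdrawal until IL-3-independent; grown in RPMI 1640 with 10% FBS. Cells at 1 to 3 × 10⁴ cells/mL exposed to a concentration series for 72 h; viability read by CellTiter-Glo luminescence or CCK-8 absorbance (450/655 nm); GI50 from triplicate testing.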

[7] = test system: Mast/stem cell growth factor receptor Kit (Homo sapiens), P10721 [V559D]; assay: Inhibition of Tel-fused cKIT V559D mutant (unknown origin) transfected in mouse BAF3 cells assessed as decrease in cell proliferation after 72 hrs by celltiter-glo/CCK8 assay; assay type: cell-based; procedure, shortened: as §2
[8] = Antiproliferative activity against human BCR-ABL dependent MEG01 cells assessed as reduction in cell viability after 72 hrs by celltiter-glo/CCK8 assay; assay type: functional; conditions: MEG-01, 72 h
[9] = target: Macrophage colony-stimulating factor 1 receptor (Homo sapiens, UniProt P07333); assay: Inhibition of His-tagged recombinant human CSF1R expressed in baculovirus expression system after 1 hr by Z-lyte assay
[10] = Tmax in Sprague-Dawley rat plasma at 1 mg/kg, iv; assay type: ADME, organism-based
Procedure, shortened: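 Male Sprague–Dawley rats, 8 weeks old, six in total, fasted overnight; compound dissolved in 5% DMSO/40% PEG400/55% saline (1 mg/mL dosing solution), given iv or orally. About 0.2 mL jugular blood taken with heparin at 1 min–8 h (iv) or 5 min–24 h (oral); plasma separated at 2–8 °C and stored at −80 °C before analysis.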

[11] = target: Platelet-derived growth factor receptor beta (Homo sapiens, UniProt P09619); assay: Inhibition of N-terminal GST-tagged recombinant human PDGFRbeta (amino acids 557-end) expressed in baculovirus infected insect Sf9 cells using Poly(4:1 Glu, Tyr) peptide as substrate after 1 hr by promega ADP-glo assay
Procedure, shortened: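 ADP-Glo luminescence assay. PDGFRβ (10 ng/μL, 9 μL) with poly(Glu4,Tyr1) substrate (0.4 μg/μL) and 100 μM ATP, serially diluted inhibitor, 1 h at 37 °C. ADP-Glo reagent was added for 40 min, then detection reagent for 30 min. IC50 was taken from the dose−response fit.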

[12] = AUC(0 to infinity) in Sprague-Dawley rat plasma at 10 mg/kg, po; assay type: ADME, organism-based; parameters: dose 10 mg/kg, time infinity, route oral
Procedure, shortened: (§3)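 Male Sprague-Dawley rats, 8 weeks old, fasted overnight, dosed iv or orally. Formulation was 5% DMSO/40% PEG400/55% saline at 1 mg/mL. Blood (~0.2 mL) was drawn from the jugular vein into heparin. Sampling: iv at 1 min to 8 h; oral at 5 min to 24 h. Plasma was separated by centrifugation at 2−8 °C and stored at −80 °C.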

[13] = target: Mast/stem cell growth factor receptor Kit (Homo sapiens) (UniProt P10721); assay: Inhibition of human wild type partial length cKIT expressed in bacterial expression system assessed as residual activity at 1 uM by KinomeScan method
Procedure, shortened: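 KinomeScan competitive binding panel of 468 kinases and mutants, compound tested at 1 μM; read-out is percent activity remaining (binding relative to control).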

K562 = assay: Antiproliferative activity against BCR-ABL dependent human K562 cells assessed as reduction in cell viability after 72 hrs by celltiter-glo/CCK8 assay; assay type: functional; conditions: K562, 72 h; procedure, shortened: as §1
[14] = AUC(0 to t) in Sprague-Dawley rat plasma at 10 mg/kg, po; assay type: ADME, organism-based; procedure, shortened: as §3
[15] = AUC(0 to infinity) in Sprague-Dawley rat plasma at 1 mg/kg, iv; assay type: ADME, organism-based; parameters: dose 1 mg/kg, time infinity, route intravenous; procedure, shortened: as §3
[16] = target: Mast/stem cell growth factor receptor Kit (Homo sapiens) (UniProt P10721); assay: Inhibition of cKIT autophosphorylation at Y719 in human GIST882 cells up to 10 uM after 2 hrs by Western blot analysis; assay type: cell-based
[17] = target: Mast/stem cell growth factor receptor Kit (Homo sapiens) (UniProt P10721); assay: Inhibition of cKIT in human GISTT1 cells assessed as suppression of AKT phosphorylation at S473 up to 10 uM after 2 hrs by Western blot analysis; assay type: cell-based
[18] = Half life in Sprague-Dawley rat plasma at 1 mg/kg, iv; assay type: ADME, organism-based; procedure, shortened: as §3
[19] = target: Platelet-derived growth factor receptor alpha (Homo sapiens) (UniProt P16234); assay: Inhibition of PDGFRalpha phosphorylation at Y849 in human GIST882 cells up to 10 uM after 2 hrs by Western blot analysis; assay type: cell-based
Procedure, shortened: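 Cells were washed in cold PBS, lysed in RIPA and immunoblotted for phospho and total proteins, including pPDGFRα Y849/PDGFRβ Y857 and β-actin.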

[20] = Antiproliferative activity against human U937 cells assessed as reduction in cell viability after 72 hrs by celltiter-glo/CCK8 assay; assay type: functional; conditions: U-937, 72 h; procedure, shortened: as §1
[21] = Half life in Sprague-Dawley rat plasma at 10 mg/kg, po; assay type: ADME, organism-based; procedure, shortened: as §3
[22] = target: Mast/stem cell growth factor receptor Kit (Homo sapiens) (UniProt P10721); assay: Inhibition of cKIT in human GIST48B cells assessed as suppression of ERK phosphorylation at T202/Y204 up to 10 uM after 2 hrs by Western blot analysis; assay type: cell-based
[23] = Apparent clearance in Sprague-Dawley rat plasma at 1 mg/kg, iv; assay type: ADME, organism-based; conditions: read-out: CL(app) (converted); procedure, shortened: as §3

Mast/stem cell growth factor receptor Kit (Homo sapiens), sequence (P10721 whole entry): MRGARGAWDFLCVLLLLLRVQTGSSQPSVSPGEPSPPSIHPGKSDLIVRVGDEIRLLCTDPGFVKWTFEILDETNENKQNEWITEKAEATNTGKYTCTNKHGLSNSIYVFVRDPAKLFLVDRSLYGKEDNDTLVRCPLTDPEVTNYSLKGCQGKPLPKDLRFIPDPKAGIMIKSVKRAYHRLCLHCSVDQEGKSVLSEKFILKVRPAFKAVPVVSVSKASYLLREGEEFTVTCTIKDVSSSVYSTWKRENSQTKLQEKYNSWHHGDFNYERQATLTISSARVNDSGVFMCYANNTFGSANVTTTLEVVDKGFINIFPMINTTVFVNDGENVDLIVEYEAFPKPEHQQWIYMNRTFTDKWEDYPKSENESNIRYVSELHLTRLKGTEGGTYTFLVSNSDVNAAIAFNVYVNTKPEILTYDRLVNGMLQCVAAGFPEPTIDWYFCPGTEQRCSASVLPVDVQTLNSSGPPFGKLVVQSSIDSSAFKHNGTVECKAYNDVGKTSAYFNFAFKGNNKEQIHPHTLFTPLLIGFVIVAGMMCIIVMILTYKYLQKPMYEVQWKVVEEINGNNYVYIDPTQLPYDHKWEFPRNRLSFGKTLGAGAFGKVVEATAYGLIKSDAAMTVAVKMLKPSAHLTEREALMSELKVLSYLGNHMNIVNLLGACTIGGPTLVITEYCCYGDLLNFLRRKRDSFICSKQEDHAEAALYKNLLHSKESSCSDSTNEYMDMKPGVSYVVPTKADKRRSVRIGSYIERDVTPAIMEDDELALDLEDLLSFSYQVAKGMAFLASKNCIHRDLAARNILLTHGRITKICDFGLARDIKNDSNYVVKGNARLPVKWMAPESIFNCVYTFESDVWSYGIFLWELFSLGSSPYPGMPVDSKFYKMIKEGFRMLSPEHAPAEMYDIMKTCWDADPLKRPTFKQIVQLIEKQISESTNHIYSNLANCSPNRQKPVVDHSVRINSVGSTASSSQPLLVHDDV
Platelet-derived growth factor receptor beta, sequence (P09619 whole entry, the tested form may be a part): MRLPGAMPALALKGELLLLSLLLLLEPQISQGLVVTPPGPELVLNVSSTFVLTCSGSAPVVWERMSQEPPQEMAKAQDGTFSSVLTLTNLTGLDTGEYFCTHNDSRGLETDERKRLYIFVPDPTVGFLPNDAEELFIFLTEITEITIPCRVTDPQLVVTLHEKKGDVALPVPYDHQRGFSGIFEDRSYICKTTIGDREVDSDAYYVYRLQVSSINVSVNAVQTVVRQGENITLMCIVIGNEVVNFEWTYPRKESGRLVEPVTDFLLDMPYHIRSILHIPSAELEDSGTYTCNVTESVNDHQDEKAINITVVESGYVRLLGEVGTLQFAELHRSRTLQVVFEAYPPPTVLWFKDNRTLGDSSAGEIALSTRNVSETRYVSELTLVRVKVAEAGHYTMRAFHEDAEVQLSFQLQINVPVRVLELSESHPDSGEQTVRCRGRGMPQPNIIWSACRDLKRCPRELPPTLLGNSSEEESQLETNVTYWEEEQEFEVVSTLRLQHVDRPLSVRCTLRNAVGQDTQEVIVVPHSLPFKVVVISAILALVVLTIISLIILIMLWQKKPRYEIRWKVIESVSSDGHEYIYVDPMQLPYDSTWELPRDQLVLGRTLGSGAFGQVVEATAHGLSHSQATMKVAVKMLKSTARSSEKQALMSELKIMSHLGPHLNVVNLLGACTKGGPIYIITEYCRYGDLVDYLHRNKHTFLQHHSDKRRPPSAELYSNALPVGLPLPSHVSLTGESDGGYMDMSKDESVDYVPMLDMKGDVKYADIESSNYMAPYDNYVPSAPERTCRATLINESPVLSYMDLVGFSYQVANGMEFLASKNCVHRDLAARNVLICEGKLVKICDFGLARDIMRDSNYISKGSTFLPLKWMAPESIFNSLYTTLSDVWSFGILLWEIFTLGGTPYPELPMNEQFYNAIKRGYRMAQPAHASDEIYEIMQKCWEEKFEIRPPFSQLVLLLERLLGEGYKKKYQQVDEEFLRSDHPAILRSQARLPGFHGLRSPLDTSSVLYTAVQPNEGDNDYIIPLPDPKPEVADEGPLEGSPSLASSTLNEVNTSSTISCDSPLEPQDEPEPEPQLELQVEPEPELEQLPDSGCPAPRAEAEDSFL
Mast/stem cell growth factor receptor Kit (Homo sapiens), P10721 [D816V], sequence (P10721 whole entry D816V, the tested form may be a part): as the sequence (P10721 whole entry) above, with D816V counted along it
Mast/stem cell growth factor receptor Kit (Homo sapiens), P10721 [V559D], sequence (P10721 whole entry V559D, the tested form may be a part): as the sequence (P10721 whole entry) above, with V559D counted along it
Platelet-derived growth factor receptor alpha (Homo sapiens), sequence (P16234 whole entry): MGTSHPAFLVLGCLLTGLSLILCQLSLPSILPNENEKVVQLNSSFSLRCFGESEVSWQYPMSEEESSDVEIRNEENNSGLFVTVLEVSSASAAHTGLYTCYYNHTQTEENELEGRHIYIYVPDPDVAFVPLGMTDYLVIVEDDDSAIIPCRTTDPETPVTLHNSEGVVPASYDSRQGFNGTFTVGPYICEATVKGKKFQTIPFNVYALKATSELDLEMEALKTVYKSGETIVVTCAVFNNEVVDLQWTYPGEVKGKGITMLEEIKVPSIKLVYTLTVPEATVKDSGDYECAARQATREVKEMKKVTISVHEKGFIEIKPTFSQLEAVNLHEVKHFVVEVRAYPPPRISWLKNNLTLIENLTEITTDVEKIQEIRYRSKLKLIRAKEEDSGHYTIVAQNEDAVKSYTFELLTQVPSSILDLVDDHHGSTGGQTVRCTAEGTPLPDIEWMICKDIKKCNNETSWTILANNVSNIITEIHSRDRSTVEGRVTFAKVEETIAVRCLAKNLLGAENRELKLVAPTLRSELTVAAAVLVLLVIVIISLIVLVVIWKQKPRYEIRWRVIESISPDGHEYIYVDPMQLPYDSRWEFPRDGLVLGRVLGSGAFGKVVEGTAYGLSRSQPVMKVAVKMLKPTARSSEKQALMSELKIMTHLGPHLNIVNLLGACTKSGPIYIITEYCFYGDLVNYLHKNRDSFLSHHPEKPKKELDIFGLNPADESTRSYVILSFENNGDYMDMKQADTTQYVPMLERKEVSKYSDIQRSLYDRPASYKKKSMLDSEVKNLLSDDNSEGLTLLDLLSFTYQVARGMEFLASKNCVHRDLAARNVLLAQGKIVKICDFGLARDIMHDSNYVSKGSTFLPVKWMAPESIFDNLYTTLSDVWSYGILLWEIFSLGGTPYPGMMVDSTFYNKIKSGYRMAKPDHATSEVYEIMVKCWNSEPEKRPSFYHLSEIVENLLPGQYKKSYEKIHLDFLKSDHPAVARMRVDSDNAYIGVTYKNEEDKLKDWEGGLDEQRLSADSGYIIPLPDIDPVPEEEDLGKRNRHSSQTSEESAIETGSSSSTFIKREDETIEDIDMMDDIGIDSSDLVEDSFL
Macrophage colony-stimulating factor 1 receptor, sequence (P07333 whole entry): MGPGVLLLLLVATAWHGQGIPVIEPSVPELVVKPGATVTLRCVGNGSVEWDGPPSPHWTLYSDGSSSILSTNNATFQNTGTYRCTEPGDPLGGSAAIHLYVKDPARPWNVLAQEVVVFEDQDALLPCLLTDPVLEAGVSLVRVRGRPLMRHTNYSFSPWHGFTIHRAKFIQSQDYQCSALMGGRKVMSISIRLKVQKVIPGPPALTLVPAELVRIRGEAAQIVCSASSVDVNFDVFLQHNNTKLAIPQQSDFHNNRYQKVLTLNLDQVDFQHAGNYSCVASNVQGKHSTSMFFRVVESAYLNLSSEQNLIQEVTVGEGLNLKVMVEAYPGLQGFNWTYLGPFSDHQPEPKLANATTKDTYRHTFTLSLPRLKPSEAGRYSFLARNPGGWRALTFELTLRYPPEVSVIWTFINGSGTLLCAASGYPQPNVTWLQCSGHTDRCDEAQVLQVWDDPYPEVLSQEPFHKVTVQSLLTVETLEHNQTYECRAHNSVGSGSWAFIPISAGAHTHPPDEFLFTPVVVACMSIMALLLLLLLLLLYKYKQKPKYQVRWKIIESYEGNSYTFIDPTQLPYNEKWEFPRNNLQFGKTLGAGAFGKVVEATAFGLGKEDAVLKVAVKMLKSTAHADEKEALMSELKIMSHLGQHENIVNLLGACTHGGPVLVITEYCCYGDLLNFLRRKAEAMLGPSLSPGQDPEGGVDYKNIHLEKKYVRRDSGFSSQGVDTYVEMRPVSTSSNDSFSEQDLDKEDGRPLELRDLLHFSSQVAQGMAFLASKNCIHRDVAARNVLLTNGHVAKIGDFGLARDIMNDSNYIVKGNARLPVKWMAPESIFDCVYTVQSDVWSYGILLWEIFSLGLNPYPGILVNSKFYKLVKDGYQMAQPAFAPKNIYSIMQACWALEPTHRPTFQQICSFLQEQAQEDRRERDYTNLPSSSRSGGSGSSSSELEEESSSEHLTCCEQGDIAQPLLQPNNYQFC

inhibition [1]: inactive | GI50 [6]: > 10000 nM | GI50 [7]: 40 nM | IC50 [9]: 133 nM | Tmax [10]: 1.02 min | IC50 [11]: 120 nM | AUC(0-inf) [12]: 780 ng·h/mL | Activity [13]: 0.45% | GI50 (K562): > 10000 nM | AUC(0-t) [14]: 715 ng·h/mL | AUC(0-inf) [15]: 202 ng·h/mL | inhibition [16]: Active | inhibition [17]: Active | half-life [18]: 27.1 min | inhibition [19]: Active | half-life [21]: 247 min | inhibition [22]: inactive | clearance [23]: 83.1 mL/min/kg
Compound: Cc1ccc(NC(=O)c2cccc(C(F)(F)F)c2)cc1OC1CCN(C(=O)c2ccncc2)CC1
GI50 [2]: 43 nM | Activity (GISTT1 [3]): Active | GI50 [4]: 21 nM | Activity (GISTT1 [5]): Active | GI50 [8]: 7430 nM | GI50 [20]: > 10000 nM
